In brackets after ≈: the same amount, converted by molar mass.
Key:
Assay type in all cases: functional
Streptococcus pneumoniae [1] = assay: Antimicrobial activity against erythromycin-resistant Streptococcus pneumoniae by broth microdilution method
In short: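 Isolates were tested by broth microdilution in commercial microtiter trays. Medium was cation-adjusted Mueller-Hinton broth supplemented with 3 to 5% lysed horse blood. MICs were interpreted by CLSI criteria.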

Streptococcus pneumoniae [2] = assay: Antimicrobial activity against erythromycin-resistant Streptococcus pneumoniae assessed as susceptible isolates by broth microdilution method
In short: (§1)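 Isolates were tested by broth microdilution in commercial microtiter trays. Medium was cation-adjusted Mueller-Hinton broth supplemented with 3 to 5% lysed horse blood. MICs were interpreted by CLSI criteria. For penicillin, the pre-2008 breakpoints were applied (susceptible ≤0.06 mg/liter).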

Streptococcus pneumoniae [3] = assay: Antimicrobial activity against erythromycin-resistant Streptococcus pneumoniae assessed as resistant isolates by broth microdilution method; in short: as §1
Streptococcus pneumoniae [4] = assay: Antimicrobial activity against erythromycin-resistant Streptococcus pneumoniae assessed as susceptible isolates by broth microdilution method in presence of clavulanic acid; in short: as §1
Streptococcus pneumoniae [5] = assay: Antimicrobial activity against erythromycin-resistant Streptococcus pneumoniae assessed as resistant isolates by broth microdilution method in presence of clavulanic acid; in short: as §1
Streptococcus pneumoniae [6] = assay: Antimicrobial activity against erythromycin-resistant Streptococcus pneumoniae by broth microdilution method in presence of clavulanic acid
In short: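 Broth microdilution in commercial pre-made microtiter trays using cation-adjusted Mueller-Hinton broth with 3 to 5% lysed horse blood. Pneumococcal isolates were tested, and MICs were interpreted by CLSI criteria.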

SMILES	MIC50 (Streptococcus pneumoniae [1]) [µg/mL]	MIC90 (Streptococcus pneumoniae [1]) [µg/mL]	Activity (Streptococcus pneumoniae [2]) [%]	Activity (Streptococcus pneumoniae [3]) [%]	MIC (Streptococcus pneumoniae [1]) [µg/mL]	Activity (Streptococcus pneumoniae [4]) [%]	Activity (Streptococcus pneumoniae [5]) [%]	MIC (Streptococcus pneumoniae [6]) [µg/mL]	MIC50 (Streptococcus pneumoniae [6]) [µg/mL]	MIC90 (Streptococcus pneumoniae [6]) [µg/mL]
CN[C@H](CC(C)C)C(=O)N[C@H]1C(=O)N[C@@H](CC(N)=O)C(=O)N[C@H]2C(=O)N[C@H]3C(=O)N[C@H](C(=O)N[C@H](C(=O)O)c4cc(O)cc(O)c4-c4cc3ccc4O)[C@H](O)c3ccc(c(Cl)c3)Oc3cc2cc(c3O[C@@H]2O[C@H](CO)[C@@H](O)[C@H](O)[C@H]2O[C@H]2C[C@](C)(N)[C@H](O)[C@H](C)O2)Oc2ccc(cc2Cl)[C@H]1O [VANCOMYCIN]	< 0.5	< 0.5	100	0						
CO/N=C(\C(=O)N[C@@H]1C(=O)N2C(C(=O)O)=C(COC(C)=O)CS[C@H]12)c1csc(N)n1 [CEFOTAXIME]	1 (≈ 2.2 µM)	2 (≈ 4.39 µM)	62.7	5.9						
CC(=O)NC[C@H]1CN(c2ccc(N3CCOCC3)c(F)c2)C(=O)O1 [LINEZOLID]	1 (≈ 2.96 µM)	1 (≈ 2.96 µM)	100	0						
CC1(C)S[C@@H]2[C@H](NC(=O)Cc3ccccc3)C(=O)N2[C@H]1C(=O)O [PENICILLIN G]	2 (≈ 5.98 µM)	4 (≈ 12 µM)	24.5	68.6						
O=C(N[C@H](CO)[C@H](O)c1ccc([N+](=O)[O-])cc1)C(Cl)Cl [CHLORAMPHENICOL]	4 (≈ 12.4 µM)	8 (≈ 24.8 µM)	66.7	33.3						
CN(C)[C@@H]1C(O)=C(C(N)=O)C(=O)[C@@]2(O)C(O)=C3C(=O)c4c(O)cccc4[C@@](C)(O)[C@H]3C[C@@H]12 [TETRACYCLINE]	≥ 8	≥ 8	24.5	74.5						
C[C@H]1COc2c(N3CCN(C)CC3)c(F)cc3c(=O)c(C(=O)O)cn1c23.C[C@H]1COc2c(N3CCN(C)CC3)c(F)cc3c(=O)c(C(=O)O)cn1c23.O [LEVOFLOXACIN]	1	1	100	0						
COc1c(N2CCNC(C)C2)c(F)cc2c(=O)c(C(=O)O)cn(C3CC3)c12 (stereo not drawn) [GATIFLOXACIN]	< 0.5	< 0.5	100	0	< 0.5					
CC[C@H]1OC(=O)[C@H](C)[C@@H](O[C@H]2C[C@@](C)(OC)[C@@H](O)[C@H](C)O2)[C@H](C)[C@@H](O[C@@H]2O[C@H](C)C[C@H](N(C)C)[C@H]2O)[C@](C)(O)C[C@@H](C)C(=O)[C@H](C)[C@@H](O)[C@]1(C)O [ERYTHROMYCIN]	> 2	> 2	0	100	> 2					
CC1(C)S[C@@H]2[C@H](NC(=O)[C@H](N)c3ccc(O)cc3)C(=O)N2[C@H]1C(=O)O [AMOXICILLIN]						66.7	28.4	< 2	< 2	> 8
CCC[C@@H]1C[C@@H](C(=O)N[C@@H]([C@H]2O[C@H](SC)[C@H](O)[C@@H](O)[C@H]2O)[C@H](C)Cl)N(C)C1 [CLINDAMYCIN]	> 2	> 2	30.4	67.6						
COc1c(N2C[C@@H]3CCCN[C@@H]3C2)c(F)cc2c(=O)c(C(=O)O)cn(C3CC3)c12 [MOXIFLOXACIN]			100	0						
C[C@@H](O)[C@H]1C(=O)N2C(C(=O)O)=C(S[C@@H]3CN[C@H](C(=O)N(C)C)C3)[C@H](C)[C@H]12 [MEROPENEM]	0.5 (≈ 1.3 µM)	1 (≈ 2.61 µM)	33.3	34.3						
CC[C@H]1OC(=O)[C@H](C)[C@@H](O[C@H]2C[C@@](C)(OC)[C@@H](O)[C@H](C)O2)[C@H](C)[C@@H](O[C@@H]2O[C@H](C)C[C@H](N(C)C)[C@H]2O)[C@](C)(O)C[C@@H](C)CN(C)[C@H](C)[C@@H](O)[C@]1(C)O [AZITHROMYCIN]	> 2	> 2	0	100	> 2					

— ChEMBL document CHEMBL1671681, “Distribution of serotypes, genotypes, and resistance determinants among macrolide-resistant Streptococcus pneumoniae isolates” (2010)
